Measured values from publication PMC6247064 (Cancer Science, 2018).

Tested on: Japanese patients with advanced solid tumors
Test: Phase 1 study: safety, tolerability, DLT and treatment-emergent adverse events
Type: in vivo, human
Method in brief: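 Open-label single-arm dose levels of 80 or 105 mg/m2 IV were given on day 1 of 14-day cycles, with at most 6 patients per level. Adverse events were graded by CTCAE v4.03. DLTs were related events in cycle 1 meeting predefined hematologic or nonhematologic criteria. Tolerability required a cycle 1 DLT rate <33%. Primary G-CSF prophylaxis was barred during DLT evaluation; G-CSF was allowed for treatment-emergent neutropenia and as secondary prophylaxis.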

COc1cccc(OCCCN)c1-c1cc(Nc2cnc(C#N)cn2)n[nH]1 [Prexasertib]
4 (66.7) n (%): TEAE related to study treatment: Thrombocytopenia (105 mg/m^2 N = 6, Any grade) | TEAE related to study treatment: Leukopenia (105 mg/m^2 N = 6, Grade 3)
3 (50.0) n (%): TEAE related to study treatment: Leukopenia (80 mg/m^2 N = 6, Grade 4) | TEAE related to study treatment: Neutropenia (80 mg/m^2 N = 6, Grade 4) | TEAE related to study treatment: Any (105 mg/m^2 N = 6, Grade 3) | TEAE related to study treatment: Neutropenia (105 mg/m^2 N = 6, Grade 3)
5 patients: Patients with at least 1 AE that led to a dose adjustment (80 mg/m^2 group)
4 patients: Patients with at least 1 AE that led to dose reduction (80 mg/m^2 group (80 to 60 mg/m^2))
1 (16.7) n (%): TEAE related to study treatment: Febrile neutropenia (80 mg/m^2 N = 6, Grade 4) | TEAE related to study treatment: Thrombocytopenia (80 mg/m^2 N = 6, Grade 4) | TEAE related to study treatment: Constipation (105 mg/m^2 N = 6, Any grade) | TEAE related to study treatment: Fatigue (105 mg/m^2 N = 6, Any grade) | TEAE related to study treatment: Febrile neutropenia (105 mg/m^2 N = 6, Any grade) | TEAE related to study treatment: Headache (105 mg/m^2 N = 6, Any grade) | TEAE related to study treatment: Hypocalcemia (105 mg/m^2 N = 6, Any grade) | TEAE related to study treatment: Pyrexia (105 mg/m^2 N = 6, Any grade) | TEAE related to study treatment: Rash maculopapular (105 mg/m^2 N = 6, Any grade) | TEAE related to study treatment: Febrile neutropenia (105 mg/m^2 N = 6, Grade 3) | TEAE related to study treatment: Thrombocytopenia (105 mg/m^2 N = 6, Grade 3) | TEAE related to study treatment: Febrile neutropenia (105 mg/m^2 N = 6, Grade 3 + 4)
0 n (%): TEAE related to study treatment: Headache (80 mg/m^2 N = 6, Grade 4) | TEAE related to study treatment: Hypocalcemia (80 mg/m^2 N = 6, Grade 4) | TEAE related to study treatment: Lung infection (80 mg/m^2 N = 6, Grade 4) | TEAE related to study treatment: Lymphocytopenia (80 mg/m^2 N = 6, Grade 4) | TEAE related to study treatment: Nausea (80 mg/m^2 N = 6, Grade 4) | TEAE related to study treatment: Pyrexia (80 mg/m^2 N = 6, Grade 4) | TEAE related to study treatment: Rash (80 mg/m^2 N = 6, Grade 4) | TEAE related to study treatment: Rash maculopapular (80 mg/m^2 N = 6, Grade 4) | TEAE related to study treatment: SVE (supraventricular extrasystoles) (80 mg/m^2 N = 6, Grade 4) | TEAE related to study treatment: Stomatitis (80 mg/m^2 N = 6, Grade 4) | TEAE related to study treatment: Anemia (105 mg/m^2 N = 6, Any grade) | TEAE related to study treatment: Atrial fibrillation (105 mg/m^2 N = 6, Any grade) | TEAE related to study treatment: ECG QT prolonged (105 mg/m^2 N = 6, Any grade) | TEAE related to study treatment: Lung infection (105 mg/m^2 N = 6, Any grade) | TEAE related to study treatment: Lymphocytopenia (105 mg/m^2 N = 6, Any grade) | TEAE related to study treatment: Nausea (105 mg/m^2 N = 6, Any grade) | TEAE related to study treatment: Rash (105 mg/m^2 N = 6, Any grade) | TEAE related to study treatment: SVE (supraventricular extrasystoles) (105 mg/m^2 N = 6, Any grade) | TEAE related to study treatment: Stomatitis (105 mg/m^2 N = 6, Any grade) | TEAE related to study treatment: Anemia (105 mg/m^2 N = 6, Grade 3) | TEAE related to study treatment: Atrial fibrillation (105 mg/m^2 N = 6, Grade 3) | TEAE related to study treatment: Constipation (105 mg/m^2 N = 6, Grade 3) | TEAE related to study treatment: ECG QT prolonged (105 mg/m^2 N = 6, Grade 3) | TEAE related to study treatment: Fatigue (105 mg/m^2 N = 6, Grade 3) | TEAE related to study treatment: Headache (105 mg/m^2 N = 6, Grade 3) | TEAE related to study treatment: Hypocalcemia (105 mg/m^2 N = 6, Grade 3) | TEAE related to study treatment: Lung infection (105 mg/m^2 N = 6, Grade 3) | TEAE related to study treatment: Lymphocytopenia (105 mg/m^2 N = 6, Grade 3) | TEAE related to study treatment: Nausea (105 mg/m^2 N = 6, Grade 3) | TEAE related to study treatment: Pyrexia (105 mg/m^2 N = 6, Grade 3) | TEAE related to study treatment: Rash (105 mg/m^2 N = 6, Grade 3) | TEAE related to study treatment: Rash maculopapular (105 mg/m^2 N = 6, Grade 3) | TEAE related to study treatment: SVE (supraventricular extrasystoles) (105 mg/m^2 N = 6, Grade 3) | TEAE related to study treatment: Stomatitis (105 mg/m^2 N = 6, Grade 3) | TEAE related to study treatment: Anemia (105 mg/m^2 N = 6, Grade 3 + 4) | TEAE related to study treatment: Atrial fibrillation (105 mg/m^2 N = 6, Grade 3 + 4) | TEAE related to study treatment: Constipation (105 mg/m^2 N = 6, Grade 3 + 4) | TEAE related to study treatment: ECG QT prolonged (105 mg/m^2 N = 6, Grade 3 + 4) | TEAE related to study treatment: Fatigue (105 mg/m^2 N = 6, Grade 3 + 4) | TEAE related to study treatment: Headache (105 mg/m^2 N = 6, Grade 3 + 4) | TEAE related to study treatment: Hypocalcemia (105 mg/m^2 N = 6, Grade 3 + 4)
5 (83.3) n (%): TEAE related to study treatment: Leukopenia (105 mg/m^2 N = 6, Grade 3 + 4)
6 (100) n (%): TEAE related to study treatment: Any (105 mg/m^2 N = 6, Any grade) | TEAE related to study treatment: Leukopenia (105 mg/m^2 N = 6, Any grade) | TEAE related to study treatment: Neutropenia (105 mg/m^2 N = 6, Any grade) | TEAE related to study treatment: Any (105 mg/m^2 N = 6, Grade 3 + 4)
3 patients: Patients with at least 1 AE that led to a dose delay (80 mg/m^2 group)
